# In ChEMBL document CHEMBL4765347, “Radiomodulatory effect of a non-electrophilic NQO1 inducer identified in a screen of new 6, 8-diiodoquinazolin-4(3H)-ones carrying a sulfonamide moiety” (Eur J Med Chem, 2020):
# Calls of active or inactive are those of the source. The rule behind the calls is not given here.
# Tests used:
# Nrf2 (Mus musculus) [1] = experiment: Activation of Nrf2 in mouse Hepa1c1c7 cells assessed as increase in NQO1 activity at 5 uM using menadione as substrate incubated for 20 mins followed by substrate addition and measured after 30 mins by spectrophotometry relative to control; details: filed as activator, time 50.0 min
# Mus musculus [2] = experiment: Effect on hematopoiesis in gamma-irradiated Swiss albino mouse assessed as increase in radiation-reduced PLT count at 50 mg/kg, ip administered for 5 days and irradiated with gamma radiation after 1 hr of compound administration by automated micro-analyzer; format: functional, organism-based; details: time 5.0 day
# Procedure, shortened: (§1)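 Dosing was i.p. 50 mg/kg/day in 10% DMSO for 5 days, followed 1 h after the final injection by 7 Gy whole-body 137Cs gamma irradiation. Complete blood count with platelets (RBC, HGB, PLT, WBC) was done on an automated analyzer 3 days after irradiation. Data are mean ± S.E.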
# [3] = Toxicity in non-irradiated Swiss albino mouse assessed as effect on MDA level at 50 mg/kg, ip administered for 5 days by ELISA; format: organism-based; details: in vivo, 120 h, time 5 day
# Procedure, shortened: (§2)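 Non-irradiated mice were dosed 50 mg/kg/day i.p. (vehicle 10% DMSO) for 5 days and compared with vehicle controls. On day 3, five mice per group were anesthetized with urethane. Liver homogenates (ice-cold 0.1 M PBS pH 7.4, stored −80 °C) were assayed for Nrf2 and NQO1 by ELISA, for MDA as lipid peroxide marker, and for ROS. Data are mean ± S.E., n = 5, ANOVA with Bonferroni.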
# Nrf2 (Mus musculus) [4] = experiment: Activation of Nrf2 in mouse Hepa1c1c7 cells assessed as increase in NQO1 activity at 10 uM using menadione as substrate incubated for 20 mins followed by substrate addition and measured after 30 mins by spectrophotometry relative to control; details: filed as activator, time 50.0 min
# [5] = target: Nuclear factor erythroid 2-related factor 2 (Mus musculus) (UniProt Q60795); experiment: Activation of Nrf2 in mouse Hepa1c1c7 cells assessed as increase in NQO1 activity at 40 uM using menadione as substrate incubated for 20 mins followed by substrate addition and measured after 30 mins by spectrophotometry relative to control; details: filed as activator, time 50.0 min
# Nrf2 (Mus musculus) [6] = experiment: Activation of Nrf2 in mouse Hepa1c1c7 cells assessed as increase in NQO1 activity at 20 uM using menadione as substrate incubated for 20 mins followed by substrate addition and measured after 30 mins by spectrophotometry relative to control; details: filed as activator, time 50.0 min
# [7] = Toxicity in Swiss albino mouse assessed as survival rate at 50 mg/kg, ip administered for 5 days and observed for 30 days; format: organism-based; details: in vivo, 720 h, time 30 day
# Procedure, shortened: (§3)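 Albino mice received the compound at 50 mg/kg/day i.p. daily for 5 days, with 10% DMSO i.p. daily as vehicle control; 80 mice were randomised into four groups. Body weight was recorded weekly and survival was checked daily over 30 days. Mice were housed at 25 ± 5 °C, 60 ± 5% humidity and 12 h light/dark, with food and water ad libitum.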
# Nrf2 (Mus musculus) [8] = experiment: Activation of Nrf2 in mouse Hepa1c1c7 cells assessed as increase in NQO1 activity at 0.625 uM using menadione as substrate incubated for 20 mins followed by substrate addition and measured after 30 mins by spectrophotometry relative to control; details: filed as activator, time 50.0 min
# Nrf2 (Mus musculus) [9] = experiment: Activation of Nrf2 in mouse Hepa1c1c7 cells assessed as increase in NQO1 activity using menadione as substrate incubated for 20 mins followed by substrate addition and measured after 30 mins by spectrophotometry; details: filed as activator, time 50.0 min
# [10] = Toxicity in Swiss albino mouse assessed as effect on liver weight at 50 mg/kg, ip administered for 5 days and observed for 5 days; format: organism-based; details: in vivo, 120 h, time 5 day
# [11] = Toxicity in non-irradiated Swiss albino mouse assessed as increase in NQO1 level at 50 mg/kg, ip administered for 5 days by ELISA; format: organism-based; details: in vivo, 120 h, time 5 day
# Procedure, shortened: as §2
# Mus musculus [12] = experiment: Antioxidant activity against radiation-induced Swiss albino mouse assessed as increase in Nrf2 level in liver at 50 mg/kg, ip administered for 5 days and irradiated with gamma radiation after 1 hr of compound administration by ELISA relative to control; format: functional; details: time 5 day
# Procedure, shortened: (§4)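 Mice received 50 mg/kg/day i.p. in 10% DMSO for 5 days, plus whole-body 7 Gy 137Cs gamma (0.655 rad/s) 1 h after the last dose. On day 3, five mice per group were anesthetized with urethane. Livers were homogenized in ice-cold 0.1 M PBS pH 7.4. Nrf2 and NQO1 were measured by ELISA, lipid peroxidation as MDA, plus ROS generation. Data are mean ± S.E., one-way ANOVA with Bonferroni.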
# Nrf2 (Mus musculus) [13] = experiment: Activation of Nrf2 in mouse Hepa1c1c7 cells assessed as increase in NQO1 activity at 1.25 uM using menadione as substrate incubated for 20 mins followed by substrate addition and measured after 30 mins by spectrophotometry relative to control; details: filed as activator, time 50.0 min
# Nrf2 (Mus musculus) [14] = experiment: Activation of Nrf2 in mouse Hepa1c1c7 cells assessed as increase in NQO1 activity at 2.5 uM using menadione as substrate incubated for 20 mins followed by substrate addition and measured after 30 mins by spectrophotometry relative to control; details: filed as activator, time 50.0 min
# [15] = Toxicity in non-irradiated Swiss albino mouse assessed as decrease in Nrf2 level at 50 mg/kg, ip administered for 5 days by ELISA; format: organism-based; details: in vivo, 120 h, time 5 day
# Procedure, shortened: as §2
# [16] = Toxicity in non-irradiated Swiss albino mouse assessed as increase in ROS level at 50 mg/kg, ip administered for 5 days by ELISA; format: organism-based; details: in vivo, 120 h, time 5 day
# Procedure, shortened: as §2
# Nrf2 (Mus musculus) [17] = experiment: Activation of Nrf2 in mouse Hepa1c1c7 cells assessed as increase in NQO1 activity at 0.313 uM using menadione as substrate incubated for 20 mins followed by substrate addition and measured after 30 mins by spectrophotometry relative to control; details: filed as activator, time 50.0 min
# Mus musculus [18] = experiment: Effect on hematopoiesis in gamma-irradiated Swiss albino mouse assessed as increase in radiation-reduced RBC count at 50 mg/kg, ip administered for 5 days and irradiated with gamma radiation after 1 hr of compound administration by automated micro-analyzer; format: functional, organism-based; details: time 5.0 day
# Procedure, shortened: as §1
# Mus musculus [19] = experiment: Antioxidant activity against radiation-induced Swiss albino mouse assessed as decrease in MDA level in liver at 50 mg/kg, ip administered for 5 days and irradiated with gamma radiation after 1 hr of compound administration by ELISA relative to control; format: functional; design: scale not given: the % may be the effect or the level left; details: time 5 day
# Procedure, shortened: as §4
# Mus musculus [20] = experiment: Effect on hematopoiesis in gamma-irradiated Swiss albino mouse assessed as increase in radiation-reduced HGB count at 50 mg/kg, ip administered for 5 days and irradiated with gamma radiation after 1 hr of compound administration by automated micro-analyzer; format: functional, organism-based; details: time 5.0 day
# Procedure, shortened: as §1
# [21] = Toxicity in ip dosed Swiss albino mouse; format: organism-based; details: in vivo
# Mus musculus [22] = experiment: Antioxidant activity against radiation-induced Swiss albino mouse assessed as decrease in ROS level in liver at 50 mg/kg, ip administered for 5 days and irradiated with gamma radiation after 1 hr of compound administration by ELISA relative to control; format: functional; design: scale not given: the % may be the effect or the level left; details: time 5 day
# Procedure, shortened: as §4
# [23] = Toxicity in Swiss albino mouse assessed as effect on body weight at 50 mg/kg, ip administered for 5 days and observed for 30 days; format: organism-based; details: in vivo, 720 h, time 30 day
# Procedure, shortened: as §3
# Mus musculus [24] = experiment: Antioxidant activity against radiation-induced Swiss albino mouse assessed as decrease in NQO1 level in liver at 50 mg/kg, ip administered for 5 days and irradiated with gamma radiation after 1 hr of compound administration by ELISA relative to control; format: functional; design: scale not given: the % may be the effect or the level left; details: time 5 day
# Procedure, shortened: as §4
# Chain of Nuclear factor erythroid 2-related factor 2 (Mus musculus) (Q60795 whole entry, looked up): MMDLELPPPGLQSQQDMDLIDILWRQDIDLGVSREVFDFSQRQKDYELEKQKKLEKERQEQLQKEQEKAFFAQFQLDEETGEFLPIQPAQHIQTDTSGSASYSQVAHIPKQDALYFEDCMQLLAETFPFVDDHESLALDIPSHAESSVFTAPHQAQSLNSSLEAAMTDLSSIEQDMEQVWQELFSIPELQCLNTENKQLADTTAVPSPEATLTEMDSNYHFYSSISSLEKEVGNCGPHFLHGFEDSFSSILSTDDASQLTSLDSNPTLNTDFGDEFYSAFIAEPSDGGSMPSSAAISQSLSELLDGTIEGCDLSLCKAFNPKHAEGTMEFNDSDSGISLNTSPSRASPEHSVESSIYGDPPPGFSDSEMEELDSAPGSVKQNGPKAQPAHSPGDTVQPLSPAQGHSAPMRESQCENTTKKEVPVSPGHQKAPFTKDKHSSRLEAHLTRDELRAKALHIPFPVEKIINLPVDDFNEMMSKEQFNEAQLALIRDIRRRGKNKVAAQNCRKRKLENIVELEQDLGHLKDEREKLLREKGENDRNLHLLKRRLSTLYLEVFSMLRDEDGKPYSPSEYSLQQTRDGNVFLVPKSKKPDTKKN
smiles,measurement,setting,value
COc1cc(NC(=O)CSc2nc3c(I)cc(I)cc3c(=O)n2-c2ccc(S(N)(=O)=O)cc2)cc(OC)c1OC,T/C,Nrf2 (Mus musculus) [1],1.24
same,Activity,Mus musculus [2],Active
same,Activity,[3],Non-Toxic
same,T/C,Nrf2 (Mus musculus) [4],1.43
same,T/C,[5],2.42
same,T/C,Nrf2 (Mus musculus) [6],1.98
same,Activity,[7],Non-Toxic
same,T/C,Nrf2 (Mus musculus) [8],1.08
same,Activity,Nrf2 (Mus musculus) [9],Dose-dependent effect
same,CD,Nrf2 (Mus musculus) [9],20 µM
same,Activity,[10],Non-Toxic
same,Activity,[11],Non-Toxic
same,Activity,Mus musculus [12],19%
same,T/C,Nrf2 (Mus musculus) [13],1.1
same,T/C,Nrf2 (Mus musculus) [14],1.16
same,Activity,[15],Non-Toxic
same,Activity,[16],Non-Toxic
same,T/C,Nrf2 (Mus musculus) [17],1.02
same,Activity,Mus musculus [18],Active
same,Activity,Mus musculus [19],28%
same,Activity,Mus musculus [20],Active
same,LD50,[21],500 mg/kg
same,Activity,Mus musculus [22],23%
same,Activity,[23],Non-Toxic
same,Activity,Mus musculus [24],30%
